ChEMBL document CHEMBL4689842, “EUbOPEN Chemogenomics Library wave 1” (2021)

System: Fibroblast
Assay: Multiplex assay against human fibroblast
Assay type: toxicity, cell-based
Procedure, shortened: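 Live cells carried four stains from seeding: Hoechst33342, BioTracker Green Microtubule Cytoskeleton Dye, MitoTracker Red and Annexin V Alexa Fluor 680. They were imaged on a CQ1 microscope at 37°C and 5% CO2 after compound addition. Using CellPathfinder machine-learning gating, cells were split into Hoechst high-intensity objects or normal cells, normal cells into healthy, pyknosed or fragmented nuclei, and pyknosed cells into mitotic or apoptotic; tubulin, mitochondrial-mass and membrane-permeability phenotypes are per cents of healthy-nucleus cells.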

[1] = 12 h, 1 µM, compound concentration 1 uM, replicate 1
[2] = 12 h, 1 µM, compound concentration 1 uM, replicate 2
[3] = 12 h, 10 µM, compound concentration 10 uM, replicate 1
[4] = 12 h, 10 µM, compound concentration 10 uM, replicate 2
[5] = 24 h, 1 µM, compound concentration 1 uM, replicate 1
[6] = 24 h, 1 µM, compound concentration 1 uM, replicate 2
[7] = 24 h, 10 µM, compound concentration 10 uM, replicate 1
[8] = 24 h, 10 µM, compound concentration 10 uM, replicate 2
[9] = 48 h, 1 µM, compound concentration 1 uM, replicate 1
[10] = 48 h, 1 µM, compound concentration 1 uM, replicate 2
[11] = 48 h, 10 µM, compound concentration 10 uM, replicate 1
[12] = 48 h, 10 µM, compound concentration 10 uM, replicate 2

## CCCSc1nc(N[C@@H]2C[C@H]2c2ccc(F)c(F)c2)c2nnn([C@@H]3C[C@H](OCCO)[C@@H](O)[C@H]3O)c2n1 [TICAGRELOR]
[1]
  Population Apoptotic (%): 55%
  Population Fragmented Nuclei (%): 17%
  Population Healthy Nuclei (%): 48%
  Population Hoechst High Intensity Objects (%): 9%
  Population Membrane Permeable-Phenotype (%): 21%
  Population Mitochondria Different-Phenotype (%): 5%
  Population Mitotic Cells (%): 44%
  Population Normal (%): 90%
  Population Pyknosed Nuclei (%): 33%
  Population Tubulin-Different-Phenotype (%): 46%
  Total Cell Count: 179
[2]
  Population Apoptotic (%): 66%
  Population Fragmented Nuclei (%): 1%
  Population Healthy Nuclei (%): 93%
  Population Hoechst High Intensity Objects (%): 5%
  Population Membrane Permeable-Phenotype (%): 5%
  Population Mitochondria Different-Phenotype (%): 18%
  Population Mitotic Cells (%): 33%
  Population Normal (%): 94%
  Population Pyknosed Nuclei (%): 4%
  Population Tubulin-Different-Phenotype (%): 13%
  Total Cell Count: 82
[3]
  Population Apoptotic (%): 56%
  Population Fragmented Nuclei (%): 29%
  Population Healthy Nuclei (%): 27%
  Population Hoechst High Intensity Objects (%): 12%
  Population Membrane Permeable-Phenotype (%): 12%
  Population Mitochondria Different-Phenotype (%): 78%
  Population Mitotic Cells (%): 43%
  Population Normal (%): 87%
  Population Pyknosed Nuclei (%): 43%
  Population Tubulin-Different-Phenotype (%): 90%
  Total Cell Count: 139
[4]
  Population Apoptotic (%): 75%
  Population Fragmented Nuclei (%): 7%
  Population Healthy Nuclei (%): 79%
  Population Hoechst High Intensity Objects (%): 11%
  Population Membrane Permeable-Phenotype (%): 43%
  Population Mitochondria Different-Phenotype (%): 98%
  Population Mitotic Cells (%): 25%
  Population Normal (%): 88%
  Population Pyknosed Nuclei (%): 12%
  Population Tubulin-Different-Phenotype (%): 96%
  Total Cell Count: 67
[5]
  Population Apoptotic (%): 43%
  Population Fragmented Nuclei (%): 18%
  Population Healthy Nuclei (%): 62%
  Population Hoechst High Intensity Objects (%): 9%
  Population Membrane Permeable-Phenotype (%): 26%
  Population Mitochondria Different-Phenotype (%): 12%
  Population Mitotic Cells (%): 56%
  Population Normal (%): 90%
  Population Pyknosed Nuclei (%): 19%
  Population Tubulin-Different-Phenotype (%): 50%
  Total Cell Count: 172
[6]
  Population Apoptotic (%): 57%
  Population Fragmented Nuclei (%): 3%
  Population Healthy Nuclei (%): 87%
  Population Hoechst High Intensity Objects (%): 2%
  Population Membrane Permeable-Phenotype (%): 4%
  Population Mitochondria Different-Phenotype (%): 20%
  Population Mitotic Cells (%): 42%
  Population Normal (%): 97%
  Population Pyknosed Nuclei (%): 8%
  Population Tubulin-Different-Phenotype (%): 11%
  Total Cell Count: 81
[7]
  Population Apoptotic (%): 55%
  Population Fragmented Nuclei (%): 27%
  Population Healthy Nuclei (%): 33%
  Population Hoechst High Intensity Objects (%): 16%
  Population Membrane Permeable-Phenotype (%): 18%
  Population Mitochondria Different-Phenotype (%): 67%
  Population Mitotic Cells (%): 44%
  Population Normal (%): 83%
  Population Pyknosed Nuclei (%): 38%
  Population Tubulin-Different-Phenotype (%): 94%
  Total Cell Count: 133
[8]
  Population Apoptotic (%): 83%
  Population Fragmented Nuclei (%): 7%
  Population Healthy Nuclei (%): 73%
  Population Hoechst High Intensity Objects (%): 8%
  Population Membrane Permeable-Phenotype (%): 65%
  Population Mitochondria Different-Phenotype (%): 97%
  Population Mitotic Cells (%): 16%
  Population Normal (%): 91%
  Population Pyknosed Nuclei (%): 19%
  Population Tubulin-Different-Phenotype (%): 97%
  Total Cell Count: 80
[9]
  Population Apoptotic (%): 44%
  Population Fragmented Nuclei (%): 25%
  Population Healthy Nuclei (%): 55%
  Population Hoechst High Intensity Objects (%): 9%
  Population Membrane Permeable-Phenotype (%): 16%
  Population Mitochondria Different-Phenotype (%): 5%
  Population Mitotic Cells (%): 55%
  Population Normal (%): 90%
  Population Pyknosed Nuclei (%): 19%
  Population Tubulin-Different-Phenotype (%): 36%
  Total Cell Count: 167
[10]
  Population Apoptotic (%): 66%
  Population Fragmented Nuclei (%): 27%
  Population Healthy Nuclei (%): 68%
  Population Hoechst High Intensity Objects (%): 10%
  Population Membrane Permeable-Phenotype (%): 18%
  Population Mitochondria Different-Phenotype (%): 3%
  Population Mitotic Cells (%): 33%
  Population Normal (%): 89%
  Population Pyknosed Nuclei (%): 3%
  Population Tubulin-Different-Phenotype (%): 57%
  Total Cell Count: 88
[11]
  Population Apoptotic (%): 69%
  Population Fragmented Nuclei (%): 50%
  Population Healthy Nuclei (%): 31%
  Population Hoechst High Intensity Objects (%): 20%
  Population Membrane Permeable-Phenotype (%): 22%
  Population Mitochondria Different-Phenotype (%): 62%
  Population Mitotic Cells (%): 30%
  Population Normal (%): 79%
  Population Pyknosed Nuclei (%): 18%
  Population Tubulin-Different-Phenotype (%): 90%
  Total Cell Count: 159
[12]
  Population Apoptotic (%): 75%
  Population Fragmented Nuclei (%): 32%
  Population Healthy Nuclei (%): 61%
  Population Hoechst High Intensity Objects (%): 5%
  Population Membrane Permeable-Phenotype (%): 2%
  Population Mitochondria Different-Phenotype (%): 84%
  Population Mitotic Cells (%): 25%
  Population Normal (%): 94%
  Population Pyknosed Nuclei (%): 6%
  Population Tubulin-Different-Phenotype (%): 92%
  Total Cell Count: 135

## CN1CCN(Cc2ccc(Nc3ncc(Cl)c(Nc4ccccc4S(=O)(=O)N(C)C)n3)cc2)CC1 [DUBERMATINIB]
[1]
  Population Apoptotic (%): 54%
  Population Fragmented Nuclei (%): 27%
  Population Healthy Nuclei (%): 50%
  Population Hoechst High Intensity Objects (%): 12%
  Population Membrane Permeable-Phenotype (%): 41%
  Population Mitochondria Different-Phenotype (%): 3%
  Population Mitotic Cells (%): 45%
  Population Normal (%): 87%
  Population Pyknosed Nuclei (%): 21%
  Population Tubulin-Different-Phenotype (%): 41%
  Total Cell Count: 126
[2]
  Population Apoptotic (%): 100%
  Population Fragmented Nuclei (%): 13%
  Population Healthy Nuclei (%): 83%
  Population Hoechst High Intensity Objects (%): 10%
  Population Membrane Permeable-Phenotype (%): 4%
  Population Mitochondria Different-Phenotype (%): 16%
  Population Mitotic Cells (%): 0%
  Population Normal (%): 89%
  Population Pyknosed Nuclei (%): 2%
  Population Tubulin-Different-Phenotype (%): 11%
  Total Cell Count: 65
[3]
  Population Apoptotic (%): 72%
  Population Fragmented Nuclei (%): 18%
  Population Healthy Nuclei (%): 57%
  Population Hoechst High Intensity Objects (%): 14%
  Population Membrane Permeable-Phenotype (%): 22%
  Population Mitochondria Different-Phenotype (%): 11%
  Population Mitotic Cells (%): 28%
  Population Normal (%): 85%
  Population Pyknosed Nuclei (%): 23%
  Population Tubulin-Different-Phenotype (%): 56%
  Total Cell Count: 125
[4]
  Population Apoptotic (%): 73%
  Population Fragmented Nuclei (%): 45%
  Population Healthy Nuclei (%): 31%
  Population Hoechst High Intensity Objects (%): 9%
  Population Membrane Permeable-Phenotype (%): 28%
  Population Mitochondria Different-Phenotype (%): 38%
  Population Mitotic Cells (%): 26%
  Population Normal (%): 90%
  Population Pyknosed Nuclei (%): 22%
  Population Tubulin-Different-Phenotype (%): 42%
  Total Cell Count: 91
[5]
  Population Apoptotic (%): 70%
  Population Fragmented Nuclei (%): 28%
  Population Healthy Nuclei (%): 57%
  Population Hoechst High Intensity Objects (%): 11%
  Population Membrane Permeable-Phenotype (%): 31%
  Population Mitochondria Different-Phenotype (%): 5%
  Population Mitotic Cells (%): 29%
  Population Normal (%): 88%
  Population Pyknosed Nuclei (%): 14%
  Population Tubulin-Different-Phenotype (%): 37%
  Total Cell Count: 137
[6]
  Population Apoptotic (%): 0%
  Population Fragmented Nuclei (%): 11%
  Population Healthy Nuclei (%): 83%
  Population Hoechst High Intensity Objects (%): 6%
  Population Membrane Permeable-Phenotype (%): 4%
  Population Mitochondria Different-Phenotype (%): 36%
  Population Mitotic Cells (%): 100%
  Population Normal (%): 93%
  Population Pyknosed Nuclei (%): 4%
  Population Tubulin-Different-Phenotype (%): 14%
  Total Cell Count: 70
[7]
  Population Apoptotic (%): 42%
  Population Fragmented Nuclei (%): 23%
  Population Healthy Nuclei (%): 55%
  Population Hoechst High Intensity Objects (%): 15%
  Population Membrane Permeable-Phenotype (%): 12%
  Population Mitochondria Different-Phenotype (%): 16%
  Population Mitotic Cells (%): 57%
  Population Normal (%): 84%
  Population Pyknosed Nuclei (%): 21%
  Population Tubulin-Different-Phenotype (%): 61%
  Total Cell Count: 116
[8]
  Population Apoptotic (%): 95%
  Population Fragmented Nuclei (%): 30%
  Population Healthy Nuclei (%): 33%
  Population Hoechst High Intensity Objects (%): 14%
  Population Membrane Permeable-Phenotype (%): 55%
  Population Mitochondria Different-Phenotype (%): 55%
  Population Mitotic Cells (%): 4%
  Population Normal (%): 85%
  Population Pyknosed Nuclei (%): 36%
  Population Tubulin-Different-Phenotype (%): 65%
  Total Cell Count: 87
[9]
  Population Apoptotic (%): 62%
  Population Fragmented Nuclei (%): 39%
  Population Healthy Nuclei (%): 46%
  Population Hoechst High Intensity Objects (%): 10%
  Population Membrane Permeable-Phenotype (%): 22%
  Population Mitochondria Different-Phenotype (%): 7%
  Population Mitotic Cells (%): 37%
  Population Normal (%): 89%
  Population Pyknosed Nuclei (%): 13%
  Population Tubulin-Different-Phenotype (%): 40%
  Total Cell Count: 129
[10]
  Population Apoptotic (%): 66%
  Population Fragmented Nuclei (%): 30%
  Population Healthy Nuclei (%): 67%
  Population Hoechst High Intensity Objects (%): 4%
  Population Membrane Permeable-Phenotype (%): 24%
  Population Mitochondria Different-Phenotype (%): 5%
  Population Mitotic Cells (%): 33%
  Population Normal (%): 95%
  Population Pyknosed Nuclei (%): 2%
  Population Tubulin-Different-Phenotype (%): 41%
  Total Cell Count: 115
[11]
  Population Apoptotic (%): 53%
  Population Fragmented Nuclei (%): 39%
  Population Healthy Nuclei (%): 36%
  Population Hoechst High Intensity Objects (%): 13%
  Population Membrane Permeable-Phenotype (%): 31%
  Population Mitochondria Different-Phenotype (%): 21%
  Population Mitotic Cells (%): 46%
  Population Normal (%): 86%
  Population Pyknosed Nuclei (%): 24%
  Population Tubulin-Different-Phenotype (%): 73%
  Total Cell Count: 122
[12]
  Population Apoptotic (%): 50%
  Population Fragmented Nuclei (%): 43%
  Population Healthy Nuclei (%): 44%
  Population Hoechst High Intensity Objects (%): 16%
  Population Membrane Permeable-Phenotype (%): 32%
  Population Mitochondria Different-Phenotype (%): 19%
  Population Mitotic Cells (%): 50%
  Population Normal (%): 83%
  Population Pyknosed Nuclei (%): 11%
  Population Tubulin-Different-Phenotype (%): 48%
  Total Cell Count: 83
